Source: PubChem
CHO parental Ca = signal in parental CHO cells, OX1R antagonist counter-screen; inhibition, % at 5.6 µM; 330,000 tested, 0.63% active; parental CHO-K1, ATP-induced calcium, Fluo-8 fluorescence; AID 463079;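 active means inhibition above that plate's mean sample inhibition plus 3 SD, cut at about 26% in these data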
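Material: parental CHO cells / Compound: single nominal dose of 5.6 µM per compound / Signal: Fluo-8 fluorescence / Replicates: singlicate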
TAAR1 antag = antagonists of human TAAR1. Q96RJ0. inhibition, % at 3 µM. CHO RD-HGA16 TAAR1, Fluo-8 calcium fluorescence, antagonist. AID 624466. 360,000 tested, 1.5% active;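 active means inhibition above a per-plate cutoff, the mean inhibition of test compounds on that plate plus 3 SD, cut at about 49% in these data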
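Test system: RD-HGA16 CHO cells with stable hTAAR1 and Gα16 / Probe or stimulus: EC80 β-phenethylamine stimulus / Times: seeding 17-24 h prior, 75-min 37 °C, 30-min RT dye loading / Detection: Fluo-8 calcium-sensitive fluorescence / Read-out basis: % inhibition scaled between DMSO and EC80 PEA controls / Repeats: singlicate, one well per test compound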
OX1R antag-1 = OX1R (human) antagonism; O43613; OX1R-expressing cells, FRET antagonist read-out; inhibition, % at 6.6 µM; 330,000 tested, 1.8% active; AID 485270; in the data active means inhibition mostly above about 38%, no sharp cut-off; inactive means mostly below about 40%
Target sequence (O43613 whole entry, looked up): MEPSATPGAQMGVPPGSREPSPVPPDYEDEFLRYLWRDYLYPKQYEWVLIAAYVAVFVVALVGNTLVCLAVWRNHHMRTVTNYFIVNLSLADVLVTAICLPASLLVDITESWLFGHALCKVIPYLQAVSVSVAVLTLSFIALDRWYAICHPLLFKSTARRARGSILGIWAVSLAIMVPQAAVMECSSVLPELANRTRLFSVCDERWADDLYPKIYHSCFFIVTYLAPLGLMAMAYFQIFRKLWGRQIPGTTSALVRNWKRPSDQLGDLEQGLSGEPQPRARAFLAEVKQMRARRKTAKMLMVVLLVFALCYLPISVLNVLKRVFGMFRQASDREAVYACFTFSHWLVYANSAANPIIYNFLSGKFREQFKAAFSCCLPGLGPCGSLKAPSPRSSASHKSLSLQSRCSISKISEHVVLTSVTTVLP
GPR7 antag = human neuropeptides B/W receptor 1 antagonism; P48145; GPR7-expressing cells, fluorescence antagonist assay; inhibition, % at 4.4 µM; 290,000 tested, 1.1% active; in the data active means inhibition above about 16%, passing the limit was not always enough;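 further: cells stimulated with the agonist NPW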
Target sequence (P48145 whole entry, looked up): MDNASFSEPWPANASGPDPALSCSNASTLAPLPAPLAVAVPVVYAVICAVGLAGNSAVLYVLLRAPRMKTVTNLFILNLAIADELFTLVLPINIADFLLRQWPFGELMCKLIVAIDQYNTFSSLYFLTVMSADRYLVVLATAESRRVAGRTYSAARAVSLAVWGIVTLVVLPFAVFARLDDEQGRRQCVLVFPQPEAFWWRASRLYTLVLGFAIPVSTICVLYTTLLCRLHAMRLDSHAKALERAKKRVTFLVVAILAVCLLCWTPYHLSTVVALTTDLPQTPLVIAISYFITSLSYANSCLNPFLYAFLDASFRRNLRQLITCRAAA
OX1R antag-2 = blocks the human orexin 1 receptor; O43613; CHO/OX1R cells, Fluo-8 calcium fluorescence, orexin A; inhibition, % at 5 µM; 330,000 tested, 0.43% active; AID 434989;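 active means inhibition above its plate's threshold, mean inhibition of all tested compounds on the plate plus 3 SD, cut at about 37% in these data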
TAAR1 ag = human TAAR1 agonism; Q96RJ0; CHO RD-HGA16 TAAR1, Fluo-8 calcium fluorescence; vehicle wells 0%, saturating PEA agonist 100%; activation, % at 3 µM; 360,000 tested, 0.99% active; AID 624467;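 active means activation above the mean activation of all test compounds in the run plus 3 SD, cut at about 38% in these data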
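Test system: RD-HGA16 (CHO) cells co-expressing Gα16 and hTAAR1 | Doses: Single dose, 3 µM | Schedule: 17-24 h seeding, 75 min 37 °C dye, 30 min RT | Evaluation: % activation from peak over basal fluorescence ratio, DMSO-to-PEA scaled | Technique: Kinetic Fluo-8 calcium fluorescence | Benchmarks: Low control DMSO, high control PEA (EC100)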
TAAR1 ag conf = human TAAR1 agonism, confirmed | shares compounds with TAAR1 ag | CHO RD-HGA16 TAAR1, Fluo-8 calcium fluorescence; scaled: DMSO 0%, maximal phenethylamine 100% | activation, % at 3 µM | 2,400 tested, 82% active;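 active means activation above a cutoff set at the run's mean compound activation plus 3 SD, cut at about 39% in these data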
Ga16 nonsel ag = nonselective agonist in parental cells, TAAR1 agonist counter-screen; shares compounds with TAAR1 ag; CHO-Ga16 parental, Fluo-8 calcium fluorescence; normalized to maximal ATP response, DMSO zero; activation, % at 3 µM; 2,400 tested, 50% active;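 active means activation above the run cutoff, the mean activation over all tested wells plus 3 SD, cut at about 12% in these data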
TAAR1 desensitize = TAAR1 response desensitization, agonist counter-screen; shares compounds with TAAR1 ag; CHO RD-HGA16 hTAAR1, Fluo-8 calcium, beta-PEA response inhibition; inhibition, % at 3 µM; 2,400 tested, 46% active; AID 651951;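 active means inhibition above the run cutoff, the mean inhibition of all test compounds plus 3 SD, cut at about 49% in these data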;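 further: beta-PEA stimulus applied at its EC80; loss of beta-PEA calcium signal after compound pretreatment read as receptor desensitization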
Ga16 antag count = counter-screen for TAAR1 agonists: nonselective Ga16 antagonists | shares compounds with TAAR1 ag | CHO-Ga16 ATP-induced calcium, Fluo-8 fluorescence | inhibition, % at 3 µM | 2,400 tested, 39% active;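 active means inhibition above the plate's mean compound inhibition plus 3 SD, computed per plate, cut at about 22% in these data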
A number is an active result. The list is not random: actives were taken first. Their share in the collection is about 4.5%.

How did O=C(CCN1CCc2ccccc2C(c2ccccc2)C1)c1ccc2c(c1)OCCO2 (stereo not drawn) do in these assays?
CHO parental Ca: inactive; TAAR1 antag: 52; OX1R antag-1: inactive; GPR7 antag: inactive; OX1R antag-2: inactive; TAAR1 ag: 73; TAAR1 ag conf: 75; Ga16 nonsel ag: inactive; TAAR1 desensitize: 77; Ga16 antag count: inactive

How did COc1ccc(CCN2C(=O)CCC2(C)c2nnnn2-c2ccc3c(c2)OCCO3)cc1OC (stereo not drawn) do in these assays?
TAAR1 antag: inactive; TAAR1 ag: inactive

What do the screens show for `Cc1cc(C(=O)CN2C(=O)C(=O)N(C3CCCC3)C2=O)c(C)n1CCc1ccccc1`?
TAAR1 antag: inactive; TAAR1 ag: 49; TAAR1 ag conf: 80; Ga16 nonsel ag: inactive; TAAR1 desensitize: 55; Ga16 antag count: inactive

Results for COC(=O)C[C@H]1C[C@H]2c3cc(NC(=O)C4CCOCC4)ccc3O[C@H]2[C@@H](CO)O1 ?
TAAR1 antag: inactive; TAAR1 ag: inactive

Results for OC(c1ccc(F)cc1)c1ncc(-c2cccc3ccccc23)[nH]1 (stereo not drawn) ?
TAAR1 antag: inactive; TAAR1 ag: inactive

What do the screens show for `COc1ccc(NC(=O)CSc2nnc3ccc(-c4ccncc4)nn23)cc1OC`?
CHO parental Ca: inactive; TAAR1 antag: inactive; OX1R antag-1: inactive; GPR7 antag: inactive; OX1R antag-2: inactive; TAAR1 ag: inactive

How did N#Cc1cc(F)cc(OCCCN2CCC(C(O)(c3ccccc3)c3ccccc3)CC2)c1 do in these assays?
TAAR1 antag: inactive; TAAR1 ag: inactive

What do the screens show for `C[C@@H]1C=CCCO[C@]12C(=O)N(Cc1ccc(F)cc1)c1ccccc12`?
TAAR1 antag: inactive; TAAR1 ag: inactive

How did Ic1ccc(N2CCN(Cc3c[nH]c4ncccc34)CC2)cc1 do in these assays?
CHO parental Ca: inactive; TAAR1 antag: inactive; OX1R antag-1: inactive; OX1R antag-2: inactive; TAAR1 ag: inactive

Results for CCCCCCn1c(=O)[nH]c2nc3cc(N)c(C)cc3nc2c1=O ?
TAAR1 antag: 72; GPR7 antag: inactive; TAAR1 ag: 118; TAAR1 ag conf: 105; Ga16 nonsel ag: 85; TAAR1 desensitize: inactive; Ga16 antag count: 49

How did Cc1nn(CCCC(=O)NCCc2ccccc2)c(=O)c2nccn12 do in these assays?
CHO parental Ca: inactive; TAAR1 antag: inactive; OX1R antag-1: inactive; GPR7 antag: inactive; OX1R antag-2: inactive; TAAR1 ag: 44; TAAR1 ag conf: 66; Ga16 nonsel ag: inactive; TAAR1 desensitize: inactive; Ga16 antag count: inactive

How did NC(=NCCc1ccccc1)NC(=O)c1cc(Cl)ccc1O do in these assays?
CHO parental Ca: inactive; TAAR1 antag: 77; OX1R antag-1: inactive; OX1R antag-2: inactive; TAAR1 ag: 90; TAAR1 ag conf: 91; Ga16 nonsel ag: inactive; TAAR1 desensitize: 94; Ga16 antag count: 23

What do the screens show for `O=C1COc2ccc(C(=O)COC(=O)c3ccc4ccccc4n3)cc2N1`?
CHO parental Ca: inactive; TAAR1 antag: inactive; OX1R antag-1: inactive; GPR7 antag: inactive; OX1R antag-2: inactive; TAAR1 ag: inactive

How did COc1cccc(Cn2cccc(NC(=O)NC3CCCCC3)c2=O)c1 do in these assays?
CHO parental Ca: inactive; TAAR1 antag: inactive; OX1R antag-1: inactive; GPR7 antag: inactive; OX1R antag-2: inactive; TAAR1 ag: 51; TAAR1 ag conf: inactive; Ga16 nonsel ag: 17; TAAR1 desensitize: inactive; Ga16 antag count: inactive

How did COCCN(C(=O)Nc1ccc(OC)cc1)c1nc2ccccc2s1 do in these assays?
CHO parental Ca: inactive; TAAR1 antag: inactive; OX1R antag-1: inactive; GPR7 antag: inactive; OX1R antag-2: inactive; TAAR1 ag: inactive

What do the screens show for `CCOC(=O)N[C@H](C(=O)N1CCC[C@H]1C(=O)NCCc1ccccc1Cl)C1CCCCC1`?
TAAR1 antag: 75; TAAR1 ag: 61; TAAR1 ag conf: 86; Ga16 nonsel ag: inactive; TAAR1 desensitize: 95; Ga16 antag count: inactive

How did CCN1CCN(c2nc(SC)nc3sc4c(c23)CC(C)(C)OC4)CC1 do in these assays?
TAAR1 antag: inactive; GPR7 antag: inactive; TAAR1 ag: inactive

What do the screens show for `COCCN1C(=O)CCC1(C)C(=O)NC1CCCCC1` (stereo not drawn)?
TAAR1 antag: inactive; TAAR1 ag: inactive

What do the screens show for `COc1cc(C2c3cc4c(cc3OC(NCCc3ccccc3)C2C)OCO4)cc(OC)c1OC` (stereo not drawn)?
TAAR1 antag: 91; TAAR1 ag: 97; TAAR1 ag conf: 97; Ga16 nonsel ag: inactive; TAAR1 desensitize: 100; Ga16 antag count: inactive

Results for CNc1nc(NCCOc2ccccc2Cl)c2sccc2n1 ?
TAAR1 antag: 72; TAAR1 ag: 72; TAAR1 ag conf: 51; Ga16 nonsel ag: 50; TAAR1 desensitize: 57; Ga16 antag count: 47

How did CCN(CC(=O)NCc1ccc(F)cc1)C(=O)COc1ccccc1[N+](=O)[O-] do in these assays?
CHO parental Ca: inactive; TAAR1 antag: inactive; OX1R antag-1: inactive; OX1R antag-2: inactive; TAAR1 ag: inactive

What do the screens show for `OCCCNCc1ccc(N(c2ccccc2)c2ccccc2)cc1`?
CHO parental Ca: inactive; TAAR1 antag: inactive; OX1R antag-1: inactive; GPR7 antag: inactive; OX1R antag-2: inactive; TAAR1 ag: 45; TAAR1 ag conf: 73; Ga16 nonsel ag: 25; TAAR1 desensitize: inactive; Ga16 antag count: inactive

Results for Cc1ccccc1NC(=S)NCCc1ccccc1 ?
CHO parental Ca: inactive; TAAR1 antag: inactive; OX1R antag-1: inactive; GPR7 antag: inactive; OX1R antag-2: inactive; TAAR1 ag: 49; TAAR1 ag conf: 82; Ga16 nonsel ag: inactive; TAAR1 desensitize: inactive; Ga16 antag count: inactive

Results for Cc1ccc(CNC(=O)c2cccnc2Sc2cccc(Cl)c2)cc1 ?
CHO parental Ca: inactive; TAAR1 antag: inactive; OX1R antag-1: inactive; GPR7 antag: inactive; OX1R antag-2: inactive; TAAR1 ag: 73; TAAR1 ag conf: 82; Ga16 nonsel ag: 40; TAAR1 desensitize: inactive; Ga16 antag count: 35
